This note sets out measurements from ChEMBL document CHEMBL1921671, “Benzisothiazolinone as a useful template for the design of new monoacylglycerol lipase inhibitors: investigation of the target residues and comparison with octhilinone” (Bioorg Med Chem Lett, 2011).

For experiment [1], the target named is T1, Monoglyceride lipase (Homo sapiens) (UniProt Q99685).
T1 sequence (whole entry): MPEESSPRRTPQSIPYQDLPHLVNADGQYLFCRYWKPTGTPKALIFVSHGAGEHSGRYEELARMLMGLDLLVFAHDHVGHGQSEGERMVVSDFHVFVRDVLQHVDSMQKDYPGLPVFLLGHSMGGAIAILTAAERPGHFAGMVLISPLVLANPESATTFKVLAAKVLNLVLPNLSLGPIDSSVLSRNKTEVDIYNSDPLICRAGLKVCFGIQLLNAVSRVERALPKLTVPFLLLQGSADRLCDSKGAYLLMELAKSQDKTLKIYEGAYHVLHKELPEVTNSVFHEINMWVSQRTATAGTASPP
In words: Inhibition of human recombinant MAGL assessed as [3H]oleoylglycerol hydrolysis at 1 mM after 10 mins by liquid scintillation counting. The essentials:
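Single-concentration test at 10^-3 M against purified recombinant human MAGL, 5 ng. Inhibitor preincubated 10 min at 37 °C. [3H]-2-oleoylglycerol at 10 µM final hydrolysed 10 min at 37 °C in 50 mM Tris pH 8.0 with BSA. Reaction quenched with cold methanol/chloroform. Aqueous-layer radioactivity read by scintillation, blanks subtracted, and result expressed as % inhibition.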

Experiment [2] deals with T2, Fatty-acid amide hydrolase 1 (Homo sapiens) (UniProt O00519).
T2 sequence (whole entry): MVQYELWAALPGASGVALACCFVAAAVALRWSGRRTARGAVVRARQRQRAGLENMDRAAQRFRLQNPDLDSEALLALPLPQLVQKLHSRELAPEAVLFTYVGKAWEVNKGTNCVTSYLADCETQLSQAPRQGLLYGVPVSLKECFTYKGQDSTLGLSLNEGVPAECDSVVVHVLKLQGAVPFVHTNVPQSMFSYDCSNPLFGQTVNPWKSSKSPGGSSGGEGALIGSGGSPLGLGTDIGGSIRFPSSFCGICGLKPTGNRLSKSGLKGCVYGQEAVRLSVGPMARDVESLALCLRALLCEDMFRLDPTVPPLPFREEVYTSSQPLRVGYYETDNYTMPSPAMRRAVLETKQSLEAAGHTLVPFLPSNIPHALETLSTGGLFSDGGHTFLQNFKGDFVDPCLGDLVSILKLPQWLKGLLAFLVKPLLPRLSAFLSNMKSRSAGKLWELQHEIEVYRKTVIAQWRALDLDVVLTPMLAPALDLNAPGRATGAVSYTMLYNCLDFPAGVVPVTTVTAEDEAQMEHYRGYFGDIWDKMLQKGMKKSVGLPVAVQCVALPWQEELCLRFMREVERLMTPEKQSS
The experiment is described as follows: Inhibition of human recombinant FAAH assessed as conversion of [3H]AEA to [3H]ethanolamine at 1 mM after 10 mins by liquid scintillation counting.

In experiment [3] the target is T1, Monoglyceride lipase (Homo sapiens). In words: Inhibition of human recombinant MAGL assessed as [3H]oleoylglycerol hydrolysis preincubated for 10 mins at 37 degC by liquid scintillation counting. In short, it runs like this:
(§1)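 Purified recombinant human MAGL (5 ng; 50 mM Tris pH 8.0, 0.1% BSA) preincubated with inhibitor at the line's time and temperature. Then incubated 10 min at 37 °C with 2-OG (10 µM final; [3H]-2-OG 50,000 dpm; Tris pH 8.0 with 0.6% BSA). Stopped with ice-cold methanol:chloroform 1:1 and centrifuged. Aqueous-phase radioactivity counted by liquid scintillation. No-enzyme blanks subtracted.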

Experiment [4] has the same target. The experiment is described as follows: Inhibition of human recombinant MAGL assessed as [3H]oleoylglycerol hydrolysis preincubated for 30 mins at 37 degC by liquid scintillation counting. The essentials: as §1
Experiment [5] shares this target. In words: Inhibition of human recombinant MAGL assessed as [3H]oleoylglycerol hydrolysis preincubated for 10 mins at room temperature by liquid scintillation counting. The essentials:
as §1

For experiment [6] the target is unchanged. In words: Inhibition of human recombinant MAGL assessed as inhibition of [3H]oleoylglycerol hydrolysis preincubated for 30 mins at room temperature by liquid scintillation counting. In short, it runs like this:
as §1

Experiment [7] has the same target. In words: Inhibition of human recombinant MAGL assessed as [3H]oleoylglycerol hydrolysis at 10^-5 M preincubated for 5 mins measured after 15 mins by liquid scintillation counting in the presence of dithiothreitol.
For experiment [8], the system named is T3, Monoglyceride lipase (Homo sapiens), Q99685 [C208A].
T3 sequence (whole entry): T1 sequence (whole entry) with C208A
The experiment is described as follows: Inhibition of human MAGL C208A mutant.

The subject of experiment [9] is T4, Monoglyceride lipase (Homo sapiens), Q99685 [C242A].
T4 sequence (whole entry): T1 sequence (whole entry) with C242A
In words: Inhibition of human MAGL C242A mutant.

Experiment [10] concerns T5, Monoglyceride lipase (Homo sapiens), Q99685 [C201A].
T5 sequence (whole entry): T1 sequence (whole entry) with C201A
The experiment is described as follows: Inhibition of human MAGL C201A mutant.

Experiment [11] concerns T6, Monoglyceride lipase (Homo sapiens), Q99685 [C201A,C208A,C242A].
T6 sequence (whole entry): T1 sequence (whole entry) with C201A, C208A, C242A
In words: Inhibition of human MAGL C201A/C208A/C242A mutant.

Experiment [12] is filed under the species Homo sapiens. The experiment is described as follows: Selectivity ratio of IC50 for human recombinant FAAH to IC50 for human recombinant MAGL by liquid scintillation counting.
A short description of experiment [13]: Selectivity ratio of IC50 for rat MAGL to IC50 for human MAGL.
Experiment [14] is filed under the species Homo sapiens. The experiment is described as follows: Selectivity ratio of IC50 for human recombinant FAAH to IC50 for human recombinant MAGL by liquid scintillation counting of radiolabeled 2-OG hydrolysis.
Experiment [15] deals with T7, Monoglyceride lipase (Homo sapiens, UniProt Q99685).
T7 sequence (Q99685 whole entry): T1 sequence (whole entry)
In words: Inhibition of human recombinant MAGL assessed as [3H]oleoylglycerol hydrolysis after 10 mins by liquid scintillation counting. The essentials: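 Purified recombinant human MAGL, 5 ng, in 50 mM Tris pH 8.0 with 0.1% BSA, preincubated with […]. Substrate [3H]-2-oleoylglycerol at 10 µM final in Tris pH 8.0 with 0.6% BSA. Reaction run 10 min at 37 °C and stopped with ice-cold 1:1 methanol/chloroform, then centrifuged. Aqueous-phase radioactivity counted by liquid scintillation; no-enzyme blanks subtracted.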

Experiment [16] addresses T7, Monoglyceride lipase. The experiment is described as follows: Inhibition of human recombinant MAGL assessed as inhibition of 2-oleoylglycerol hydrolysis preincubated for 10 mins by LC/MS analysis.
The target in experiment [17] is T8, Monoglyceride lipase (Rattus norvegicus, UniProt Q8R431).
T8 sequence (Q8R431 whole entry): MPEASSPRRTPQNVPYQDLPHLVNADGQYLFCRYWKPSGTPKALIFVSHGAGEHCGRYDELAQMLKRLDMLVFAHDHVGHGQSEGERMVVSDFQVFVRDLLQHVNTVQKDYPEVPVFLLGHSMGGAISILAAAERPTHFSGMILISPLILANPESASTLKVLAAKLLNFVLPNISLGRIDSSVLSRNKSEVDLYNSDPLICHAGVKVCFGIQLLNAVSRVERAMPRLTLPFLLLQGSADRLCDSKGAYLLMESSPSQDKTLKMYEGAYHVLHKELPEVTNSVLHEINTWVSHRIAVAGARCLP
In words: Inhibition of rat recombinant N-terminal his-tagged MAGL expressed in Escherichia coli DH5alpha assessed as 2-oleoylglycerol hydrolysis after 10 mins by LC/MS analysis.

The target of experiment [18] is T9, Fatty-acid amide hydrolase 1 (Homo sapiens, UniProt O00519).
T9 sequence (O00519 whole entry): T2 sequence (whole entry)
In words: Inhibition of human recombinant FAAH assessed as conversion of [3H]AEA to [3H]ethanolamine after 10 mins by liquid scintillation counting.

Positions count from the first letter of the chain named. Calls of active or inactive are those of the source. The rule behind the calls is not given here.

`c1ccc(-c2ccc(COc3nsc4ccccc34)cc2)cc1`: the inhibition entry in [1] is “inactive”. Besides, the inhibition in [2] was found to be 50%.
The like results for `CCCCCCCCN1C(=O)c2ccccc2C1=O` were, in that order, “inactive” and “inactive”.
The like results for `CCCCCCCCN1Cc2ccccc2C1=O` were, in that order, “inactive” and “inactive”.
`CCCCCCCCN1SCCC1=O`: the inhibition result in experiment [3], in experiment [4], in experiment [5] and in experiment [6] was “Active” in each case. Further, the inhibition entry in experiment [7], in [8], in [9], in [10] and in [11] was “inactive” throughout. In addition, the Ratio IC50 in the experiment listed under Homo sapiens [12] was 17.3; in experiment [13] it was 1.5; in the experiment listed under Homo sapiens [14], 53.
As for `CCCCCCCCn1sc2ccccc2c1=O`, the IC50 is 1.66 µM at Monoglyceride lipase [15], 0.66 µM on Monoglyceride lipase [16], 0.059 µM at Monoglyceride lipase [17] and 35.2 µM in experiment [18]. Besides, the inhibition result in experiment [3], in experiment [4], in experiment [5], in [6] and in experiment [8] was “Active” in each case. The inhibition entry in [7], in experiment [9], in [10] and in experiment [11] was “inactive” each time. For the same compound, the Ratio IC50 in the experiment filed under Homo sapiens [12] worked out at 21.2; in [13], 11; in the experiment listed under Homo sapiens [14], 53.
For `O=c1c2ccccc2sn1Cc1ccc(-c2ccccc2)cc1`, the IC50 at Monoglyceride lipase [15] was determined as 0.41 µM; in [18], 30 µM. Moreover, the Ratio IC50 in the experiment listed under Homo sapiens [12] stood at 73.
Turning to `CCCCCCCCOc1noc2ccccc12`, the IC50 at Monoglyceride lipase [15] worked out at 67.9 µM; in experiment [18] it was 31.6 µM. Besides, the Ratio IC50 in the experiment filed under Homo sapiens [12] amounted to 0.47.
As to `CCCCCCCCn1c(=O)sc2ccccc21`, the inhibition in [1] was 72%. Besides, the half-inhibitory concentration (IC50) in experiment [18] is 309 µM.
For the compound `CCCCCCCCn1sccc1=O` [OCTHILINONE], the IC50 at Monoglyceride lipase [15] came out at 1.09 µM; on Monoglyceride lipase [16], 0.14 µM; in [18] it was 18.9 µM.
Turning to `CCCCCCCCn1oc2ccccc2c1=O`, the concentration for half-maximal inhibition (IC50) came out at 275 µM on Monoglyceride lipase [15] and 44.7 µM in [18]. The Ratio IC50 in the experiment listed under Homo sapiens [12] stood at 0.16.
As to `CCCCCCCCn1c(=O)oc2ccccc21`, the inhibition in [1] is 26%. Also, the IC50 in experiment [18] came to 129 µM.
In the case of `CCCCCCCCOc1nsc2ccccc12`, the values for the inhibition in experiment [1] and in [2] were 55% and 43%, respectively.
